From publication PMC13094344 (ACS chemical neuroscience, 2017)

How the values were obtained:
hCB1R [1] = biological target: T1, hCB1R (Homo sapiens, UniProt P21554); assay: PLCβ3 phosphorylation, In-cell western; assay type: cell-based; details: 1 nM – 10 μM; HEK293A and Neuro2a cells
hCB1R [2] = biological target: T1, hCB1R; assay: ERK1/2 phosphorylation, In-cell western; assay type: cell-based; details: 1 nM – 10 μM; HEK293A and Neuro2a cells
hCB2R = hCB2R (Homo sapiens, UniProt P34972); assay: [3H]CP55,940 binding to CHO-hCB2R membranes; details: data not shown
Chain of hCB2R (P34972 whole entry): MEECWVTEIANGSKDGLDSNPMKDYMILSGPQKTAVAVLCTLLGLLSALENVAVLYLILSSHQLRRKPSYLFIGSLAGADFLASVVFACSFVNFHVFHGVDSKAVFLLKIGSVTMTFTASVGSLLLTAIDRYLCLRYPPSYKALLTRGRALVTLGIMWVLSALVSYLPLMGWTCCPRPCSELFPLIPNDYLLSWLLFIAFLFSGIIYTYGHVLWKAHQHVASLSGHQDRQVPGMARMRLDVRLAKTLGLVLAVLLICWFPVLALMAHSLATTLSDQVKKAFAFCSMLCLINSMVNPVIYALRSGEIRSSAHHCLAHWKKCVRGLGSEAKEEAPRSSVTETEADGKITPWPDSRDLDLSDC
Outline: (§1)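 Filtration displacement assay with 0.7 nM [3H]CP55,940 in 50 mM Tris-HCl/50 mM Tris-base, 0.1% BSA, pH 7.4, run 60 min at 37 °C. Membranes were from CHO cells stably expressing hCB2R (50 µg protein) or from mouse whole brain. Test compound was added from 10 mM DMSO stock (0.1% DMSO final). Nonspecific binding used 1 µM unlabelled CP55,940; radioactivity was counted by liquid scintillation.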

CB1R [3] = biological target: T2, CB1R (Mus musculus, UniProt P47746); assay: [3H]CP55,940 binding to mouse brain membranes; details: 1 nM – 10 μM
T2 sequence (P47746 whole entry): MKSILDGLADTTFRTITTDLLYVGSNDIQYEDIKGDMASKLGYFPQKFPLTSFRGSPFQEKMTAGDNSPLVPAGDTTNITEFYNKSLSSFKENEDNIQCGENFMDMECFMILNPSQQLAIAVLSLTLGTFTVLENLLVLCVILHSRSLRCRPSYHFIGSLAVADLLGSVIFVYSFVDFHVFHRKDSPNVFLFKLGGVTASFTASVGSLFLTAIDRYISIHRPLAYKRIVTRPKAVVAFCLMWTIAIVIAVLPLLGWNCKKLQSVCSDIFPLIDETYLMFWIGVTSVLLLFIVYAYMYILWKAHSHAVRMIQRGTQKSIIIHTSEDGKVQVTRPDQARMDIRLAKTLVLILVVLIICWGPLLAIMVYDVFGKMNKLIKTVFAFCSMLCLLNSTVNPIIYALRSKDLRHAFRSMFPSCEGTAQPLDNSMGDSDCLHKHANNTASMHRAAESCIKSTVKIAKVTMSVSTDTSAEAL
Outline: as §1

CB1R [4] = biological target: T2, CB1R; assay: Electrically-evoked contractions of mouse isolated vas deferens
hCB1R [5] = biological target: T1, hCB1R; assay: Arrestin2 recruitment to hCB1R-GFP2 by BRET2; assay type: cell-based; details: for Arrestin2 recruitment by the compound alone: 1 nM – 10 μM, HEK293A or Neuro2a cells; for Log(αβ) / α (affinity modulation) / β (efficacy modulation) / τB (modulator efficacy): BRETEff, HEK293A, ± SD; for Log(αβ) / α (affinity modulation) / β (efficacy modulation): CP55,940 as agonist; for τB (modulator efficacy): fraction of the efficacy of CP55,940
hCB1R [6] = biological target: T1, hCB1R; assay: cAMP luciferase reporter assay in HEK-CRE cells transfected with hCB1R-GFP2; assay type: cell-based; details: for Log(αβ) / α (affinity modulation) / β (efficacy modulation): CP55,940 as agonist, ± SD; for τB (modulator efficacy): fraction of the efficacy of CP55,940, ± SD
hCB1R [7] = assay: Induced signaling bias, cAMP inhibition versus arrestin2 recruitment, ΔLog; assay type: cell-based, human; details: CP55,940, 95% CI; for ΔLog(αβ): cAMP versus arrestin2 (BRET2); for Induced Bias: toward inhibition of cAMP production over arrestin2 recruitment
Outline: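 Arrestin2 arm: HEK293A cells were transfected with hCB1R-GFP2 and arrestin2-Rluc. Cells were suspended in BRET buffer 48 h later and read by BRET2 (coelenterazine 400a 50 μM; emissions 405/510 nm). cAMP arm: HEK-CRE cells carried hCB1R-GFP2 and were read by luciferase reporter in 10 µM forskolin. CP55,940 1 nM–10 µM ± test compound 1 nM–10 µM, 0.1% DMSO. Data were fit to an allosteric binding plus Black-Leff operational model, with four independent estimates.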

hCB1R [8] = biological target: T1, hCB1R; assay: [3H]CP55,940 binding to CHO-hCB1R membranes; details: 10 μM

T1 sequence (P21554 whole entry): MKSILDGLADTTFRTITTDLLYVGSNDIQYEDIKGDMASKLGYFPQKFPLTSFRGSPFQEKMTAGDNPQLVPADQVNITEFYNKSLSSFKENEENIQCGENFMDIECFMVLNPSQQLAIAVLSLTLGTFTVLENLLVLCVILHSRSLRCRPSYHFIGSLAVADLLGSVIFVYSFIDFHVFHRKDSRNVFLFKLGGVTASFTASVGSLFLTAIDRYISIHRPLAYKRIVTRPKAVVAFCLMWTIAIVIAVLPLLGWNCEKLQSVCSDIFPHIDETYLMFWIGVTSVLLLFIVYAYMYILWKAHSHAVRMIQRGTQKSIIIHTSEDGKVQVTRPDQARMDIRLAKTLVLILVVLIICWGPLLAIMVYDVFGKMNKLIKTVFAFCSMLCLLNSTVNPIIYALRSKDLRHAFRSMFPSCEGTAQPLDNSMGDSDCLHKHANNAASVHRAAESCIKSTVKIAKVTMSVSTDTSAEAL

Compound | PLCβ3 phosphorylation by the compound alone (hCB1R [1]) | ERK phosphorylation by the compound alone (hCB1R [2]) | Increase of [3H]CP55,940 binding to hCB2R (hCB2R; 10 μM) [%] | Effect on [3H]CP55,940 binding to hCB2R (hCB2R; up to 1 μM) | Effect on [3H]CP55,940 binding to mouse brain membranes (CB1R [3]) | Effect by itself on electrically-evoked contractions (CB1R [4]; 1 nM up to 10 μM, n=6, data not shown) | Effect on AEA-induced inhibition of electrically-evoked contractions (CB1R [4]; 1 μM modulator, AEA 10 and 100 nM) | Arrestin2 recruitment by the compound alone (hCB1R [5]) | Log(αβ) (hCB1R [5]) | α (affinity modulation) (hCB1R [5]) | β (efficacy modulation) (hCB1R [5]) | τB (modulator efficacy) (hCB1R [5]) | Log(αβ) (hCB1R [6]) | α (affinity modulation) (hCB1R [6]) | β (efficacy modulation) (hCB1R [6]) | τB (modulator efficacy) (hCB1R [6]) | ΔLog(αβ) (hCB1R [7]) | Induced Bias (hCB1R [7]) | Effect on [3H]CP55,940 binding (hCB1R [8])
O=[N+]([O-])CC(c1ccccc1)c1c(-c2ccccc2)[nH]c2ccccc12 (centres unmarked) [GAT211] | increased | increased | 29 | no effect | enhanced | no statistically significant effect | potentiated | increased arrestin2 recruitment in a concentration-dependent manner | 1.35 ± 0.04 | 24 ± 2.83 | 0.95 ± 0.06 | 0.15 ± 0.03 | 1.37 ± 0.06 | 21 ± 2 | 1.13 ± 0.19 | 0.19 ± 0.08 | 0.01 (−0.18 – 0.21) | n.s | –
O=[N+]([O-])C[C@H](c1ccccc1)c1c(-c2ccccc2)[nH]c2ccccc12 [GAT228] | increased | increased | – | – | – | – | – | increased arrestin2 recruitment in a concentration-dependent manner | 0.21 ± 0.10 | 2.5 ± 0.58 | 0.68 ± 0.09 | 0.19 ± 0.04 | −0.06 ± 0.36 | 1.08 ± 0.34 | 0.95 ± 0.5 | 0.15 ± 0.06 | −0.27 (−0.40 – −0.09) | 0.54 (0.35 – 0.81) | weak PAM effect
O=[N+]([O-])C[C@@H](c1ccccc1)c1c(-c2ccccc2)[nH]c2ccccc12 [GAT229] | without effect | without effect | – | – | – | – | – | no effect | 0.97 ± 0.14 | 4.25 ± 1.5 | 2.3 ± 0.38 | 0 | 1.3 ± 0.35 | 2.25 ± 1.26 | 10.75 ± 4.43 | 0 | 0.34 (0.14 – 0.54) | – | –
